Holding throughout (assay type): functional
Assay [1] concerns Mycobacterium tuberculosis. Nature of the assay: Antimycobacterial activity against fluoroquinolone-resistant Mycobacterium tuberculosis Beijing genotype isolates without carrying multiple mutation and harboring gyrA A90V mutant gene. The essentials: (§1)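 Ofloxacin MIC was determined on the first 65 FQ-resistant clinical isolates, and 64 regrew on subculture. Resistance was defined by the WHO 1% proportion method on Lowenstein-Jensen medium with ofloxacin at 2 μg/ml. Mutations were assigned by gyrA/gyrB sequencing and Beijing genotype by spoligotyping. The value is the median MIC per mutation, excluding isolates with multiple mutations or sequencing heteropeaks.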

Assay [2] has as its system Mycobacterium tuberculosis. Nature of the assay: Antimycobacterial activity against fluoroquinolone-resistant Mycobacterium tuberculosis Beijing genotype isolates without carrying multiple mutation and harboring gyrA D94A mutant gene. The essentials: as §1
Assay [3] deals with Mycobacterium tuberculosis. Nature of the assay: Antimycobacterial activity against fluoroquinolone-resistant Mycobacterium tuberculosis Beijing genotype isolates without carrying multiple mutation and harboring gyrA D94G mutant gene. The essentials:
as §1

In assay [4] the test system is Mycobacterium tuberculosis. Nature of the assay: Antimycobacterial activity against fluoroquinolone-resistant Mycobacterium tuberculosis Beijing genotype isolates without carrying multiple mutation and harboring gyrA D94N mutant gene. The essentials:
as §1

Assay [5] concerns Mycobacterium tuberculosis. Nature of the assay: Antimycobacterial activity against fluoroquinolone-resistant Mycobacterium tuberculosis Beijing genotype isolates without carrying multiple mutation and harboring gyrA D94Y mutant gene. The essentials: as §1
The test system of assay [6] is Mycobacterium tuberculosis. Nature of the assay: Antimycobacterial activity against fluoroquinolone-resistant Mycobacterium tuberculosis Beijing genotype isolates without carrying multiple mutation and harboring gyrB D500N mutant gene. The essentials:
as §1

The test system of assay [7] is Mycobacterium tuberculosis. Nature of the assay: Antimycobacterial activity against fluoroquinolone-resistant Mycobacterium tuberculosis Beijing genotype isolates without carrying multiple mutation and harboring gyrB D540D mutant gene. The essentials: as §1
The subject of assay [8] is Mycobacterium tuberculosis. Nature of the assay: Antimycobacterial activity against fluoroquinolone-resistant Mycobacterium tuberculosis Beijing genotype isolates without carrying mutation. The essentials:
as §1

Assay [9] concerns Mycobacterium tuberculosis. Nature of the assay: Antimycobacterial activity against fluoroquinolone-resistant Mycobacterium tuberculosis Beijing genotype isolates without carrying multiple mutation and harboring gyrB A90V and T539P mutant genes.
Assay [10] concerns Mycobacterium tuberculosis. Nature of the assay: Antimycobacterial activity against mixture of fluoroquinolone-resistant and sensitive Mycobacterium tuberculosis Beijing genotype isolates carrying heteropeaks upon sequencing at mutation site and harboring gyrA A90V mutant gene. The essentials:
(§2)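 Ofloxacin MIC was determined on isolates from the first 65 FQ-resistant clinical isolates, screened by the WHO 1% proportion method on Lowenstein-Jensen medium with ofloxacin at 2 μg/ml. Beijing genotype was assigned by spoligotyping.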

Assay [11] concerns Mycobacterium tuberculosis. Nature of the assay: Antimycobacterial activity against mixture of fluoroquinolone-resistant and sensitive Mycobacterium tuberculosis Beijing genotype isolates carrying heteropeaks upon sequencing at mutation site and harboring gyrA D94A mutant gene. The essentials:
as §2

The test system of assay [12] is Mycobacterium tuberculosis. Nature of the assay: Antimycobacterial activity against mixture of fluoroquinolone-resistant and sensitive Mycobacterium tuberculosis Beijing genotype isolates carrying heteropeaks upon sequencing at mutation site and harboring gyrA D94G mutant gene. The essentials: as §2
Assay [13] deals with Mycobacterium tuberculosis. Nature of the assay: Antimycobacterial activity against mixture of fluoroquinolone-resistant and sensitive Mycobacterium tuberculosis Beijing genotype isolates carrying heteropeaks upon sequencing at mutation site and harboring gyrA D94N mutant gene. The essentials: as §2
Assay [14] deals with Mycobacterium tuberculosis. Nature of the assay: Antimycobacterial activity against mixture of fluoroquinolone-resistant and sensitive Mycobacterium tuberculosis Beijing genotype isolates carrying heteropeaks upon sequencing at mutation site and harboring gyrA D94Y mutant gene. The essentials: as §2
Assay [15] relates to Mycobacterium tuberculosis. Nature of the assay: Antimycobacterial activity against mixture of fluoroquinolone-resistant and sensitive Mycobacterium tuberculosis Beijing genotype isolates carrying heteropeaks upon sequencing at mutation site and harboring gyrA G88A mutant gene. The essentials: as §2
Assay [16] has as its system Mycobacterium tuberculosis. Nature of the assay: Antimycobacterial activity against mixture of fluoroquinolone-resistant and sensitive Mycobacterium tuberculosis Beijing genotype isolates carrying heteropeaks upon sequencing at mutation site and harboring gyrB D500N mutant gene. The essentials: as §2
Assay [17] has as its system Mycobacterium tuberculosis. Nature of the assay: Antimycobacterial activity against mixture of fluoroquinolone-resistant and sensitive Mycobacterium tuberculosis Beijing genotype isolates carrying heteropeaks upon sequencing at mutation site and harboring gyrB D540D mutant gene. The essentials:
as §2

In assay [18] the test system is Mycobacterium tuberculosis. Nature of the assay: Antimycobacterial activity against mixture of fluoroquinolone-resistant and sensitive Mycobacterium tuberculosis Beijing genotype isolates carrying heteropeaks upon sequencing. The essentials:
as §2

Assay [19] has as its system Mycobacterium tuberculosis. Nature of the assay: Antimycobacterial activity against mixture of fluoroquinolone-resistant and sensitive Mycobacterium tuberculosis Beijing genotype isolates carrying heteropeaks upon sequencing at mutation site and harboring gyrB A90V and D500A mutant genes. The essentials: as §2
The subject of assay [20] is Mycobacterium tuberculosis. Nature of the assay: Antimycobacterial activity against mixture of fluoroquinolone-resistant and sensitive Mycobacterium tuberculosis Beijing genotype isolates carrying heteropeaks upon sequencing at mutation site and harboring gyrB A90V and T539P mutant genes. The essentials:
as §2

Assay [21] deals with Mycobacterium tuberculosis. Nature of the assay: Antimycobacterial activity against mixture of fluoroquinolone-resistant and sensitive Mycobacterium tuberculosis Beijing genotype isolates carrying heteropeaks upon sequencing at mutation site and harboring gyrA A90V and D94A mutant genes. The essentials:
as §2

Assay [22] deals with Mycobacterium tuberculosis. Nature of the assay: Antimycobacterial activity against mixture of fluoroquinolone-resistant and sensitive Mycobacterium tuberculosis Beijing genotype isolates carrying heteropeaks upon sequencing at mutation site and harboring gyrA A90V and D94G mutant genes. The essentials: as §2
Assay [23] relates to Mycobacterium tuberculosis. Nature of the assay: Antimycobacterial activity against mixture of fluoroquinolone-resistant and sensitive Mycobacterium tuberculosis Beijing genotype isolates carrying heteropeaks upon sequencing at mutation site and harboring gyrA D94G and D94A mutant genes. The essentials: as §2

Molecules are shown by their SMILES. Converted amounts (≈) assume the structure as drawn. A value given as a limit tells only on which side of the number the result lay.

With `CC1COc2c(N3CCN(C)CC3)c(F)cc3c(=O)c(C(=O)O)cn1c23` (stereo not drawn) [OFLOXACIN], the minimum inhibitory concentration (MIC) (as a rule, the smallest concentration in the dilution series that meets the test's criterion for growth inhibition) in [1] is 8 µg/mL (≈ 22.1 µM); in assay [2] it was 8 µg/mL (≈ 22.1 µM); in [3] it was 12 µg/mL (≈ 33.2 µM); in [4], 12 µg/mL (≈ 33.2 µM); in assay [5], 12 µg/mL (≈ 33.2 µM); in assay [6], greater than 4 µg/mL. In addition, the MIC in [7] was 12 µg/mL (≈ 33.2 µM); in [8], 4 µg/mL (≈ 11.1 µM); in assay [9] it was greater than 12 µg/mL; in assay [10], 8 µg/mL (≈ 22.1 µM); in assay [11] it was 8 µg/mL (≈ 22.1 µM); in assay [12] it was 12 µg/mL (≈ 33.2 µM). The minimum inhibitory concentration (MIC) is 12 µg/mL (≈ 33.2 µM) in assay [13]; greater than 12 µg/mL in assay [14]; 12 µg/mL (≈ 33.2 µM) in assay [15]; 4 µg/mL (≈ 11.1 µM) in assay [16]; 12 µg/mL (≈ 33.2 µM) in assay [17]; 4 µg/mL (≈ 11.1 µM) in [18]. In addition, the minimum inhibitory concentration (MIC) in [19] was 8 µg/mL (≈ 22.1 µM); in assay [20], greater than 12 µg/mL; in [21], 8 µg/mL (≈ 22.1 µM); in [22], 12 µg/mL (≈ 33.2 µM); in [23], 12 µg/mL (≈ 33.2 µM).

The values above are taken from ChEMBL document CHEMBL1687749, “Beijing genotype of Mycobacterium tuberculosis is significantly associated with high-level fluoroquinolone resistance in Vietnam” (2009).
